Published values collected from several papers.
Lines come from different studies, so protocols differ.
Target: Tyrosine-protein kinase ITK/TSK (ITK, Homo sapiens, UniProt Q08881)
One construct used (Q08881 1-620): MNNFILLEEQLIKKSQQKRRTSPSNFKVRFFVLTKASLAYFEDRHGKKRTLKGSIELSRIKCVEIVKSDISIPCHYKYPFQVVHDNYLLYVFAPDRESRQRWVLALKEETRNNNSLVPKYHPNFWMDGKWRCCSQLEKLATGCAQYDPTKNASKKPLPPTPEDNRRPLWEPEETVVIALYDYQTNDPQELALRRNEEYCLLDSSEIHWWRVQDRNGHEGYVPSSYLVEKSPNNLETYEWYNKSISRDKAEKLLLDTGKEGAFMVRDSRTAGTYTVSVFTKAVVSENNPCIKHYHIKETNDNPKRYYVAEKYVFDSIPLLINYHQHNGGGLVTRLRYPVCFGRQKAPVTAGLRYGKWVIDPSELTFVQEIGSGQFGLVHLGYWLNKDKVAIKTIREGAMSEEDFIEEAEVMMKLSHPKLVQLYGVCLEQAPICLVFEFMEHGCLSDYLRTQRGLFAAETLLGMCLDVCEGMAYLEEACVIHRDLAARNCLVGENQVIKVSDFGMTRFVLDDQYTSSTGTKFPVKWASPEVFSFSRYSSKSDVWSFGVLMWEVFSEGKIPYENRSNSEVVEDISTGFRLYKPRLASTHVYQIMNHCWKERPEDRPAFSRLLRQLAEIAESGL

Structure (SMILES) | test | setting | remaining binding [%]
c1cncc(-c2cccc(Nc3nccc(NC4CCCCC4)n3)c2)c1 | binding, competition with immobilised ligand | 10 µM | 80
CN(c1nccc(-c2cnn3ncccc23)n1)C1CC1 | binding | 1 µM | 100
C[C@H](c1ccnc(Nc2nc3ccc(-c4cc(N(C)C)ncn4)cc3[nH]2)c1)N1CCN(C(=O)CC(F)(F)F)CC1 | cell-free assay, competition with immobilised ligand | 0.1 µM | 100
O=C(c1ccc(Nc2ncc(Cl)c(-c3cc4ccccc4s3)n2)cc1)N1CCC(N2CCCC2)CC1 | binding, competition with immobilised ligand | 1 µM | 50
C[C@@H]1CCN(c2nccc(-c3cnn4ncccc34)n2)C1 | binding | 1 µM | 91
Cc1c(NC(=O)c2cc(C(N)=O)nc3cc(F)ccc23)c(C(F)(F)F)nn1Cc1ccc(C#N)cc1 | cell-free assay, competition with immobilised ligand | 1 µM | 78
N[C@@H]1CCN(c2nccc(-c3cnn4ncccc34)n2)C1 | binding | 1 µM | 93
O=C(c1ccc(Nc2nccc(-c3cc4ccccc4s3)n2)cc1)N1CCC(N2CCCC2)CC1 | binding, competition with immobilised ligand | 1 µM | 96
CN(C)c1nccc(-c2cnn3ncccc23)n1 | binding | 1 µM | 100
CCC(=N\O)/C(C)=C/c1ccc(F)cc1 | cell-free assay, competition with immobilised ligand | 1 µM | 90
O=C(Nc1c[nH]nc1C(=O)NC1CCNCC1)c1cc(F)cc(F)c1 | binding, competition with immobilised ligand | 1 µM | 100
COc1cnc(Nc2cccc(S(N)(=O)=O)c2)nc1N1CCN(c2ccccc2)CC1 | binding, competition with immobilised ligand | 1 µM | 95
CC1CCCN1c1nccc(-c2cnn3ncccc23)n1 (centres unmarked) | binding | 1 µM | 100
Cn1nc(C(=O)NCc2ccc(C(=O)O)cc2)cc1-c1ccc2[nH]ccc2c1 | cell-free assay, competition with immobilised ligand | 0.1 µM | 85
O=C(NCCCN1CCOCC1)c1ccc(Nc2ncc(Cl)c(-c3ccc(Cl)s3)n2)cc1 | binding, competition with immobilised ligand | 1 µM | 40
F[C@@H]1CCN(c2nccc(-c3cnn4ncccc34)n2)C1 | binding | 1 µM | 100
COc1ccc2c(c1)O[C@H](c1ccc(OC)c(OC)c1)C[C@@H]2NC(=O)C1(c2ccc3c(c2)OC(F)(F)O3)CC1 | cell-free assay, competition with immobilised ligand | 1 µM | 100
COc1ncc2cc3ccccc3nc2c1C#N | cell-free assay, competition with immobilised ligand | 5 µM | 97
CCC(=O)N[C@@H]1CC[C@H](C(=O)N(C)c2ccc(-c3nc4ccccc4o3)cc2)C1 | cell-free assay, competition with immobilised ligand | 1 µM | 100
FC(F)(F)Oc1cccc(-c2cnc3ccc(-c4ccncc4)nn23)c1 | cell-free assay, competition with immobilised ligand | 5 µM | 84
